Most compounds without a hit are left out; they make up all but 3.7% or so of the library.
Furin inhibitor: inhibitors of human furin; P09958; purified furin, fluorogenic substrate cleavage; 220,000 tested, 0.061% active; inhibition, % at 20 µM or 30 µM; in the data active = inhibition above about 25%
NPY Y2 blocker: blocks the human neuropeptide Y Y2 receptor. NPY-Y2 expressing cells, antagonist mode. inhibition, % at 2.7 µM. 140,000 tested, 0.99% active; in the data active = inhibition above about 17%;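 note: 0% = vehicle with agonist challenge and 100% = reference antagonist with challenge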
Target sequence (P49146 whole entry, looked up): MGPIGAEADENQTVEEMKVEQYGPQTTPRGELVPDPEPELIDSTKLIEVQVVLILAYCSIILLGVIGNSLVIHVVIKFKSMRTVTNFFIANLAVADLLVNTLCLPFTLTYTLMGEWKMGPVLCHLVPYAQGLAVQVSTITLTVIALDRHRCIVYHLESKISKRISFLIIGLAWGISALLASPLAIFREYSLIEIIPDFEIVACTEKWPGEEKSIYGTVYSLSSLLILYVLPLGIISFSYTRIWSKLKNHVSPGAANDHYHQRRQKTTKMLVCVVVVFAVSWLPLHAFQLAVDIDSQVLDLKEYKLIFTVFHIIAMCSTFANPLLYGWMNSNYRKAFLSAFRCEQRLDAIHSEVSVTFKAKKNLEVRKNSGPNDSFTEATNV
NPY-Y1 antag: NPY-Y1 (human) receptor antagonism; P25929; HEK293-CNG Y1 cells, membrane potential fluorescence; NPY at EC95, then isoproterenol; inhibition, % at 3.6 µM; 200,000 tested, 1% active; AID 1040;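 active = inhibition above the campaign mean inhibition of all tested compounds plus 3 SD, cut at about 20% in these data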;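 note: 0% = DMSO wells given NPY plus isoproterenol and 100% = isoproterenol alone without NPY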
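Assay system: HEK293 Y1/CNG channel cell line; Doses: single compound dose of 3.6 µM, 0.4% DMSO; Timing: dye 3 h, compound 60 min room temperature, stimulation 45 min; Technique: Membrane-potential fluorescent dye readout; Measure: % inhibition of NPY effect.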
NPY-Y2 PAM-ag: potentiators or agonists of human neuropeptide Y receptor Y2. cells expressing NPY-Y2, potentiator/agonist read-out. activation, % at 3.6 µM. 220,000 tested, 0.45% active; in the data active = activation above about 27%;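 note: cells stimulated with NPY near EC25 plus isoproterenol at EC100; 0% = vehicle plus submaximal agonist and 100% = vehicle plus saturating agonist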
KCC2 mod: modulators of human KCC2 chloride dependent transport; Q9H2X9; KCC2 cells, thallium flux FluoZin-2 fluorescence; B-score of Tl+ flux slope (higher = more flux/activation; lower = inhibition) at 10 µM; 190,000 tested, 2.2% active;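 active = thallium flux slope and its plate-corrected score both differing from the plate sample mean at a set confidence after two filtering rounds, in either direction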;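 note: slope of fluorescence scaled to starting intensity during 10 to 20 s after thallium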
NPY1 pot ag: potentiators or agonists of human neuropeptide Y receptor Y1 | NPY-Y1 expressing cells, potentiator/agonist activation | activation, % at 3.6 µM | 220,000 tested, 0.37% active | AID 1304 | P25929; in the data active = activation above about 33%, passing the limit was not always enough;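 note: cells stimulated with NPY at EC10 then isoproterenol at EC100; 0% = low agonist plus stimulus and 100% = saturating agonist plus stimulus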
An asterisk follows results filed as active; / = no result shown.

SMILES	Furin inhibitor	NPY Y2 blocker	NPY-Y1 antag	NPY-Y2 PAM-ag	KCC2 mod	NPY1 pot ag
N#Cc1ccc(C(=O)CSc2n[nH]c(=O)n2Cc2ccco2)cc1	-27	/	/	-14	-0.081	-19
O=C1c2ccccc2C(=O)c2c(Nc3ccc(CCO)cc3)ccc(O)c21	-6	/	/	117*	-0.23	121*
CCOC(=O)c1cccc(NC(=S)NCc2ccc(C)cc2)c1	-31	/	3	-20	0.49	-11
COc1ccc(Nc2nc(N3CCCCC3)nc3ccccc23)c(OC)c1	-11	50*	41*	-7	-1.5	-24
NS(=O)(=O)c1ccc(NC(=S)NC(=O)c2ccco2)cc1	-4	1	2	-4	1.8	-10
CCC(Oc1nc2ccccc2nc1-c1ccccc1NC(C)=O)C(=O)c1ccccc1 (configuration not stated)	-19	20*	33*	-8	/	-24
CCN(CC)S(=O)(=O)c1ccc2[nH]c(=O)cc(C(=O)Nc3ccc(C)c(S(=O)(=O)N(CC)CC)c3)c2c1	-29	3	-2	5	-0.066	15
N#Cc1c(NC(=S)NC(=O)c2ccccc2)sc2c1CCCC2	-23	1	-5	8	0.011	-10
S=c1[nH]c2cc(Cl)ccc2s1	-22	5	9	-19	24*	-10
Cc1ccc(C(=O)Nc2ccc(N3CCOCC3)nc2N2CCOCC2)cc1	-9	/	/	1	1.9	-5
CC(C)CCNC(=O)CCCCn1c(=O)[nH]c2ccsc2c1=O	-29	/	3	6	-0.63	7
Oc1[nH]c2ccccc2c1N=Nc1nc2ccccc2s1	-6	2	6	-5	6*	15
C=CCNC(=S)Nc1sc2c(c1C(=O)OCC)CCN(C(=O)OCC)C2	-14	2	0	-7	5.7	-11
COc1ccccc1N1CCN(CC(=O)c2c[nH]c3ccccc23)CC1	-14	/	/	-20	-0.34	-2
Cc1cc(C)c(S(=O)(=O)NNC(=O)C2CCN(Cc3ccccc3)CC2)c(C)c1	-22	3	2	-16	/	-48
Cc1cccn2c(CNCC3(c4ccccc4)CCCC3)c(C(=O)N3CCOCC3)nc12	-2	/	20*	12	-0.073	8
O=C(NC(=S)N1CCN(Cc2ccc3c(c2)OCO3)CC1)c1ccc(Cl)cc1	-22	8	6	-11	75*	-36
Cc1c(NC(=S)NC(=O)c2ccco2)cccc1-c1nc2ncccc2o1	-4	/	0	0	13*	-6
CN(C(=O)c1ccc2c(c1)SC1=NS(=O)(=O)CCN12)C(c1ccccc1)c1ccccc1	4	22*	37*	-20	-1.1	-21
Cc1ccc(N=C2NC(=O)/C(=C\c3ccc(C)s3)S2)cc1	-20	/	2	8	0.9	-6
CC(C)CNC(=O)c1cccc(NC(=O)Cc2ccc(Cl)cc2)c1	0	-3	-3	-2	-0.72	-28
Cc1ccnc(NC(c2ccncc2)c2c(C)[nH]c3ccccc23)c1 (configuration not stated)	-22	3	5	-6	-1.3	-2
O=C(NC1CCCC1)C(c1ccccc1)N(Cc1ccc2c(c1)OCO2)C(=O)Cc1cccs1 (configuration not stated)	-17	21*	23*	-8	0.38	-34
Fc1cccc(/C=N/NC(=S)Nc2ccccc2Cl)c1	-15	3	4	14	41*	-4
Cc1nc(N(C)Cc2ccccc2)c2nnn(Cc3ccccc3)c2n1	-12	4	-2	4	/	25
SMILES	Furin inhibitor	NPY Y2 blocker	NPY-Y1 antag	NPY-Y2 PAM-ag	KCC2 mod	NPY1 pot ag
N=c1c2c(-c3ccccc3)c(-c3ccccc3)n(Cc3ccco3)c2ncn1CCN1CCOCC1	-23	43*	42*	16	0.14	-11
O=C(CN1C(=O)/C(=C/c2cccc(Br)c2)SC1=S)N1CCCC1	-24	0	4	0	-0.44	-9
CC(=O)N1C(C)(C)CC(=NOS(=O)(=O)c2ccccc2)CC1(C)C	-23	/	-3	-4	0.89	-13
O=C(CN(c1ccc(F)cc1)S(=O)(=O)c1ccccc1)NCCSC1CCCCC1	1	3	-1	-5	-2.1	6
CCn1c2ccccc2c2nc3cc(S(=O)(=O)N4CCOCC4)ccc3nc21	-8	1	-1	-23	0.64	-2
CCCCOC(=O)Nc1ccc(OC)cc1S(=O)(=O)N1CCOCC1	-20	0	-3	-3	-3.3*	-14
Cc1cccc(OCCn2c(=S)[nH]c3ccccc32)c1	-1	4	-3	3	8.9*	4
Cc1ccc(C)c(CSc2nnc(-c3cccs3)n2Cc2ccco2)c1	-10	24*	53*	-4	-1.2	3
Nc1nc(-c2ccccc2)c(N=Nc2cccnc2)s1	-32	/	-19	57*	0.5	65*
Cc1csc(SCC(=O)NCc2ccccc2Cl)n1	-2	/	-5	-28	-0.65	-18
CCOC(=O)/C(C#N)=C1\SS/C(=C(/C#N)C(=O)OCC)S1	9	/	/	13	/	0
Cc1cccc(NC(=S)N/N=C/c2cccc(O)c2)c1C	-11	/	/	12	0.98	12
c1ccc2c(c1)OC(CCCN1CCCCC1)c1ccccc1S2 (configuration not stated)	-3	17*	40*	-21	-0.15	-66
CC(=O)NNC(=S)NC(=O)c1ccccc1	0	/	7	-18	-0.055	11
Cc1cccc(-c2nnc(-c3ccc(N)cc3)o2)c1	-19	3	0	-1	-0.63	-4
COc1ccc(-c2n[nH]c(C)c2-c2ccc(Cl)cc2)c(O)c1	-13	0	-12	18	0.34	23
COc1ccc(OC)c(-c2nc3cc4ccccc4cc3nc2-c2ccccc2)c1	-7	4	-4	3	0.4	-2
O=C(c1ccc2c(=O)n(C3CCCC3)c(=S)[nH]c2c1)N1CCc2ccccc21	-30	-1	2	-11	17*	7
O=c1c(-c2ccc(Cl)cc2)[n+]([O-])c2ccccc2n1O	-25	3	0	-3	9.6*	-13
COc1cc(C2=NOC(C(=O)NCc3cccs3)C2)cc(OC)c1OC (configuration not stated)	-18	3	5	-2	/	-13
COc1cccc(CN2CCN(Cc3ccc4c(NC(C)=O)cccc4n3)CC2CCO)c1 (configuration not stated)	-34	/	-5	-15	0.93	-19
O=C(CN1C(=O)c2ccccc2C1=O)N1CCCCC1	-26	2	-1	14	1.6	-1

Compound activity: PubChem BioAssay, several laboratories
